IC50 data for four molecules are collected here from ChEMBL document CHEMBL1150119, “Cytotoxic germacranolides from Inula verbascifolia subsp. methanea” (J Nat Prod, 2002).

Format in all cases: functional, cell-based
For one assay, the system named is HT-29. The assay can be described thus: Cytotoxicity against human HT-29 cells after 48 hrs by MTT assay. To be noted: HT-29, 48 h. Summed up: (§1)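 Adherent human tumor cells kept in DMEM with 10% FBS, penicillin and streptomycin, at 37 °C under 5% CO₂ and 85% humidity, and subcultured with trypsin-EDTA. Cells were seeded at 5000/well and compounds in DMSO were added 24 h later. After 48 h, medium was swapped for MTT (1 mg/mL final, serum-free phenol-red-free RPMI) for 4 h. Formazan was dissolved in 2-propanol and read at 550 nm against 690 nm reference.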

The subject of another assay is HCT-116. Description: Cytotoxicity against human HCT116 cells after 48 hrs by MTT assay. To be noted: HCT-116, 48 h. The essentials:
as §1

Assay [1] can be described thus: Cytotoxicity against human HRT18 cells after 48 hrs by MTT assay. To be noted: HRT-18, 48 h. Summed up:
as §1

The test system of another assay is MCF7. Description: Cytotoxicity against human MCF7 cells expressing estrogen receptor after 48 hrs by MTT assay. To be noted: MCF7, 48 h. The essentials:
as §1

The test system of another assay is LNCaP. Description: Cytotoxicity against human LNCAP cells expressing androgen receptor after 48 hrs by MTT assay. Summed up:
as §1

The test system of a further assay is PC-3. The assay can be described thus: Cytotoxicity against human PC3 cells after 48 hrs by MTT assay. To be noted: PC-3, 48 h. Summed up: as §1

Values after ≈ are worked out from the molar mass of the structure shown.

For the molecule `C=C1C(=O)O[C@@H]2[C@H]3O[C@]3(C)CC/C=C(\C)[C@@H](OC(=O)CC(C)(O)CC)C[C@@H]12` (some centres undefined), the IC50 in the assay on HT-29 is 11.7 µg/mL (≈ 30.9 µM); with HCT-116, 7.1 µg/mL (≈ 18.8 µM); in assay [1], 8.75 µg/mL (≈ 23.1 µM); in the assay with MCF7, above 40 µg/mL; with LNCaP it was 30.2 µg/mL (≈ 79.8 µM); in the assay on PC-3, 15.7 µg/mL (≈ 41.5 µM).
`C=C1C(=O)O[C@@H]2[C@H]3O[C@]3(C)CC/C=C(\C)[C@@H](OC(=O)C(C)C(C)O)C[C@@H]12` (some centres undefined): the IC50 was 11.7 µg/mL (≈ 32.1 µM) in the assay on HT-29; 0.39 µg/mL (≈ 1.07 µM) in the assay on HCT-116; 13.4 µg/mL (≈ 36.8 µM) in assay [1]; above 40 µg/mL in the assay on MCF7; 25.4 µg/mL (≈ 69.7 µM) with LNCaP; 11.3 µg/mL (≈ 31 µM) in the assay with PC-3.
As to `C=C1C(=O)O[C@@H]2[C@H]3O[C@]3(C)CC/C=C(\C)[C@@H](OC(=O)CC(C)(C)O)C[C@@H]12`, the IC50 with HT-29 was 17.5 µg/mL (≈ 48 µM); in the assay on HCT-116 it was 14.1 µg/mL (≈ 38.7 µM); in assay [1], 14.9 µg/mL (≈ 40.9 µM); in the assay on MCF7, above 40 µg/mL; in the assay on LNCaP, 34.2 µg/mL (≈ 93.8 µM); in the assay on PC-3 it was 18.2 µg/mL (≈ 49.9 µM).
`COc1cccc2c1C(=O)c1c(O)c3c(c(O)c1C2=O)C[C@@](O)(C(C)=O)C[C@@H]3O[C@H]1C[C@H](N)[C@H](O)[C@H](C)O1.Cl` [DAUNORUBICIN HYDROCHLORIDE]: the IC50 in the assay on HT-29 was 0.072 µg/mL; in the assay on HCT-116, 0.28 µg/mL; in assay [1] it was 0.11 µg/mL; in the assay with MCF7 it was 0.12 µg/mL; in the assay with LNCaP, 0.011 µg/mL; with PC-3, 0.23 µg/mL.
